Assay results from publication PMC10405366 (Molecular pharmaceutics, 2023).

Tests used:
[1] = system: female athymic nude (nu/nu) mice; assay: Tolerability study: hematology; format: in vivo, mouse
Outline: (§1)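 Athymic nude mice (n = 5 per group) received test compound or the Tween80:Captex200:saline vehicle IP every 2 days for 14 days. About 2–4 h after the last dose, mice were killed with CO2 and blood was drawn by cardiac puncture. Complete blood counts and serum chemistry were run by a pathology core. Values are given as means ± SD, n = 3–5.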

[2] = system: female athymic nude (nu/nu) mice; assay: Tolerability study: serum chemistry; format: in vivo, mouse; conditions: 0.10 mg/kg IP every 2 days, 14 days
Outline: as §1

[3] = 0.10 mg/kg IP every 2 days, 14 days
[4] = 0.25 mg/kg IP every 2 days, 14 days
[5] = 1.00 mg/kg IP every 2 days, removed at 8 days

## CN1C(=O)[C@]23SS[C@@]1(C)C(=O)N2[C@H]1Nc2ccccc2[C@@]1([C@@]12c4ccccc4N[C@@H]1N1C(=O)[C@@]4(C)SS[C@]1(C(=O)N4C)[C@H]2O)[C@@H]3O [verticillin A]
[1]; [3]
  MCH: 14.6 ± 0.2 pg
  MCHC: 32.7 ± 0.7 g/dL
  MCV: 44.6 ± 0.2 fL
  MPV: 7.9 ± 0.1 fL
  PCT: 0.701 ± 0.065%
  PDW: 47.4 ± 1.9%
  RBC: 9.89 ± 0.33 M/μL
  RDW: 13.8 ± 0.5%
  Reticulocyte #: 0 ± 0 K/μL
  WBC #: 6.01 ± 1.29 K/μL
  basophil #: 0.02 ± 0.01 K/μL
  eosinophil #: 0.02 ± 0.02 K/μL
  hematocrit: 44.1 ± 1.4%
  hemoglobin: 14.4 ± 0.3 g/dL
  lymphocyte #: 3.94 ± 1.16 K/μL
  monocyte #: 0.37 ± 0.09 K/μL
  neutrophil #: 1.65 ± 0.15 K/μL
  nucleated RBCs #: 0 ± 0 K/μL
  platelet #: 892 ± 74 K/μL
  reticulocyte: 0 ± 0%
[1]; [4]
  MCH: 15.2 ± 0.4 pg
  MCHC: 32.6 ± 1.2 g/dL
  MCV: 46.8 ± 1.0 fL
  MPV: 7.6 ± 1.1 fL
  PCT: 0.735 ± 0.147%
  PDW: 48.7 ± 0.8%
  RBC: 9.28 ± 0.81 M/μL
  RDW: 14.2 ± 0.4%
  Reticulocyte #: 8.6 ± 8.3 K/μL
  WBC #: 4.22 ± 1.68 K/μL
  basophil #: 0.01 ± 0.01 K/μL
  eosinophil #: 0.02 ± 0.01 K/μL
  hematocrit: 43.5 ± 4.0%
  hemoglobin: 14.2 ± 1.3 g/dL
  lymphocyte #: 1.72 ± 0.76 K/μL
  monocyte #: 0.18 ± 0.06 K/μL
  neutrophil #: 2.30 ± 0.98 K/μL
  nucleated RBCs #: 0 ± 0 K/μL
  platelet #: 964 ± 203 K/μL
  reticulocyte: 0.10 ± 0.09%
[1]; [5]
  MCH: 15.4 ± 0.3 pg
  MCHC: 33.7 ± 0.7 g/dL
  MCV: 45.5 ± 0.6 fL
  MPV: 7.7 ± 0.2 fL
  PCT: 0.815 ± 0.096%
  PDW: 47.3 ± 1.7%
  RBC: 9.79 ± 0.75 M/μL
  RDW: 16.2 ± 0.9%
  Reticulocyte #: 0 ± 0 K/μL
  WBC #: 5.97 ± 1.67 K/μL
  basophil #: 0.01 ± 0.01 K/μL
  eosinophil #: 0.03 ± 0.01 K/μL
  hematocrit: 44.6 ± 3.4%
  hemoglobin: 15.0 ± 1.0 g/dL
  lymphocyte #: 1.63 ± 1.19 K/μL
  monocyte #: 0.21 ± 0.29 K/μL
  neutrophil #: 4.09 ± 1.30 K/μL
  nucleated RBCs #: 0 ± 0 K/μL
  platelet #: 1057 ± 146 K/μL
  reticulocyte: 0 ± 0%
[2]
  ALP: 163 ± 27 U/L
  ALT: 38 ± 6 U/L
  AST: 98 ± 16 U/L
  BUN: 18 ± 3 mg/dL
  GGT: 5 ± 0 U/L
  albumin: 3.5 ± 0.3 g/dL
  amylase: 1153 ± 176 U/L
  calcium: 11.8 ± 0.4 mg/dL
